From ChEMBL document CHEMBL4823317, “Synthesis, in vitro cytotoxicity and biological evaluation of twenty novel 1,3-benzenedisulfonyl piperazines as antiplatelet agents” (Bioorg Med Chem, 2021) come the findings set out here.

The test system of the first series is Blood. As to the kind of experiment: Anti-platelet aggregation activity in rabbit venous blood assessed as inhibition of ADP-induced aggregation at 1.3 uM pre-treated for 2 mins followed by ADP addition by Born turbidimetric method relative to control. The format is functional. As to conditions: Oryctolagus cuniculus. The gist of the method:
(§1)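 Platelet-rich plasma from male rabbit (2–3 kg) ear-vein blood, citrate anticoagulated (3.8%, 9:1), spun 1000 rpm 10 min at room temperature; platelet-poor plasma (3000 rpm 10 min) as blank. Compound at 1.3 µM, from DMSO solution (DMSO 0.5% v/v vehicle control), preincubated 2 min in PRP before inducer. Inhibition% = (1 − D/S) × 100, where S is aggregation with solvent.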
What is called inhibition is the relative decrease from the control value, in per cent. In the case of `CCOc1ccc(S(=O)(=O)N2CCN(c3ccccc3F)CC2)cc1S(=O)(=O)N1CCN(c2ccccc2F)CC1`, the inhibition at 1.3 µM is 21%.
Turning to `COc1ccc(S(=O)(=O)N2CCN(c3ccccc3F)CC2)cc1S(=O)(=O)N1CCN(c2ccccc2F)CC1`, the inhibition at 1.3 µM was determined as 28%.
`CCOc1ccc(S(=O)(=O)N2CCN(c3ccccc3OC)CC2)cc1S(=O)(=O)N1CCN(c2ccccc2OC)CC1`: the inhibition at 1.3 µM was 25.5%.
Same read-out and setting: to `CCOc1ccc(S(=O)(=O)N2CCN(c3ccc(C)cc3)CC2)cc1S(=O)(=O)N1CCN(c2ccc(C)cc2)CC1` belongs 43.6%.
As for `CCOc1ccc(S(=O)(=O)N2CCN(C)CC2)cc1S(=O)(=O)N1CCN(C)CC1`, the inhibition at 1.3 µM was determined as 24.5%.
Still for that read-out and setting: the value for `CCOc1ccc(S(=O)(=O)N2CCN(c3ccccc3C)CC2)cc1S(=O)(=O)N1CCN(c2ccccc2C)CC1` was 28.9%; that for `CCOc1ccc(S(=O)(=O)N2CCN(C(C)C)CC2)cc1S(=O)(=O)N1CCN(C(C)C)CC1` was 36.4%; that for `CCOc1ccc(S(=O)(=O)N2CCN(c3cccc(C)c3)CC2)cc1S(=O)(=O)N1CCN(c2cccc(C)c2)CC1` was 50.3%.
Same read-out and setting: to `COc1ccc(S(=O)(=O)N2CCN(c3ccccc3)CC2)cc1S(=O)(=O)N1CCN(c2ccccc2)CC1` belongs 27.9%.
With `CC(=O)Oc1ccccc1C(=O)O` [ASPIRIN], the inhibition at 1.3 µM was 46.3%.
The same measure, in the same setting: to `COc1ccc(C(=O)NCc2cccnc2)cc1C(=O)NCc1cccnc1` [PICOTAMIDE] belongs 45.5%.

The next series concerns Blood. Kind of series: Anti-platelet aggregation activity in rabbit venous blood assessed as inhibition of ADP-induced aggregation pre-treated for 2 mins followed by ADP addition by Born turbidimetric method. The format is functional, tissue-based. The following applies: Oryctolagus cuniculus. The gist of the method: (§2)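 Rabbit PRP Born turbidimetry with the same 2 min compound preincubation. ADP or arachidonic acid as inducer. Compounds tested at 1.3, 0.65 and 0.325 µM. Inhibition% = (1 − D/S) × 100 versus the solvent control, and IC50 calculated from these inhibition rates.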
In general, IC50 refers to the concentration needed to halve the response being measured. For `CCOc1ccc(S(=O)(=O)N2CCN(c3ccc(C)cc3)CC2)cc1S(=O)(=O)N1CCN(c2ccc(C)cc2)CC1`, the concentration for half-maximal inhibition (IC50) was determined as 0.72 µM.
Still for that read-out and setting: the value for `CCOc1ccc(S(=O)(=O)N2CCN(C(C)C)CC2)cc1S(=O)(=O)N1CCN(C(C)C)CC1` was 0.8 µM; that for `CCOc1ccc(S(=O)(=O)N2CCN(c3cccc(C)c3)CC2)cc1S(=O)(=O)N1CCN(c2cccc(C)c2)CC1` was 0.45 µM; that for `CC(=O)Oc1ccccc1C(=O)O` [ASPIRIN] was 0.44 µM.
For the compound `COc1ccc(C(=O)NCc2cccnc2)cc1C(=O)NCc1cccnc1` [PICOTAMIDE], the IC50 was found to be 0.47 µM.

In a further series the test system is Blood. As to the kind of experiment: Anti-platelet aggregation activity in rabbit venous blood assessed as inhibition of arachidonic acid-induced aggregation at 1.3 uM pre-treated for 2 mins followed by ADP addition by Born turbidimetric method relative to control. The format is functional. As to conditions: Oryctolagus cuniculus. The gist of the method:
as §1
Consider `CCOc1ccc(S(=O)(=O)N2CCN(c3ccccc3F)CC2)cc1S(=O)(=O)N1CCN(c2ccccc2F)CC1`, for which the inhibition at 1.3 µM stood at 25.8%.
Take `COc1ccc(S(=O)(=O)N2CCN(c3ccccc3F)CC2)cc1S(=O)(=O)N1CCN(c2ccccc2F)CC1`: the inhibition at 1.3 µM came out at 40.6%.
Turning to `CCOc1ccc(S(=O)(=O)N2CCN(c3ccccc3OC)CC2)cc1S(=O)(=O)N1CCN(c2ccccc2OC)CC1`, the inhibition at 1.3 µM turned out to be 23.1%.
In the case of `CCOc1ccc(S(=O)(=O)N2CCN(c3ccc(C)cc3)CC2)cc1S(=O)(=O)N1CCN(c2ccc(C)cc2)CC1`, the inhibition at 1.3 µM is 43%.
On to `CCOc1ccc(S(=O)(=O)N2CCN(C)CC2)cc1S(=O)(=O)N1CCN(C)CC1`, for which the inhibition at 1.3 µM was determined as 18.1%.
Turning to `CCOc1ccc(S(=O)(=O)N2CCN(c3ccccc3C)CC2)cc1S(=O)(=O)N1CCN(c2ccccc2C)CC1`, the inhibition at 1.3 µM was 33.1%.
Take `CCOc1ccc(S(=O)(=O)N2CCN(C(C)C)CC2)cc1S(=O)(=O)N1CCN(C(C)C)CC1`: the inhibition at 1.3 µM came to 24.9%.
As to `CCOc1ccc(S(=O)(=O)N2CCN(c3cccc(C)c3)CC2)cc1S(=O)(=O)N1CCN(c2cccc(C)c2)CC1`, the inhibition at 1.3 µM worked out at 34.8%.
As to `COc1ccc(S(=O)(=O)N2CCN(c3ccccc3)CC2)cc1S(=O)(=O)N1CCN(c2ccccc2)CC1`, the inhibition at 1.3 µM amounted to 15.7%.
Consider `CC(=O)Oc1ccccc1C(=O)O` [ASPIRIN], for which the inhibition at 1.3 µM was found to be 38.5%.
On the same count and under the same terms, to `COc1ccc(C(=O)NCc2cccnc2)cc1C(=O)NCc1cccnc1` [PICOTAMIDE] belongs 37.1%.

In a further series the test system is Blood. As to the kind of experiment: Anti-platelet aggregation activity in rabbit venous blood assessed as inhibition of arachidonic acid-induced aggregation pre-treated for 2 mins followed by ADP addition by Born turbidimetric method. The class given is functional, tissue-based. As to conditions: Oryctolagus cuniculus. The gist of the method:
as §2
For the compound `COc1ccc(S(=O)(=O)N2CCN(c3ccccc3F)CC2)cc1S(=O)(=O)N1CCN(c2ccccc2F)CC1`, the 50% inhibitory concentration (IC50) was found to be 0.48 µM.
Same read-out and setting: to `CCOc1ccc(S(=O)(=O)N2CCN(c3ccc(C)cc3)CC2)cc1S(=O)(=O)N1CCN(c2ccc(C)cc2)CC1` belongs 0.26 µM; to `CCOc1ccc(S(=O)(=O)N2CCN(c3ccccc3C)CC2)cc1S(=O)(=O)N1CCN(c2ccccc2C)CC1`, 0.65 µM.
The same measure, in the same setting: to `CCOc1ccc(S(=O)(=O)N2CCN(c3cccc(C)c3)CC2)cc1S(=O)(=O)N1CCN(c2cccc(C)c2)CC1` belongs 0.43 µM; to `CC(=O)Oc1ccccc1C(=O)O` [ASPIRIN], 0.43 µM; to `COc1ccc(C(=O)NCc2cccnc2)cc1C(=O)NCc1cccnc1` [PICOTAMIDE], 0.34 µM.

The subject of another series is Blood. Kind of series: Anti-platelet aggregation activity in rabbit venous blood assessed as inhibition of collagen-induced aggregation at 1.3 uM pre-treated for 2 mins followed by ADP addition by Born turbidimetric method relative to control. As to conditions: Oryctolagus cuniculus. The class given is functional. The essentials: as §1
Turning to `CCOc1ccc(S(=O)(=O)N2CCN(c3ccccc3F)CC2)cc1S(=O)(=O)N1CCN(c2ccccc2F)CC1`, the inhibition at 1.3 µM was determined as 50.3%.
For `COc1ccc(S(=O)(=O)N2CCN(c3ccccc3F)CC2)cc1S(=O)(=O)N1CCN(c2ccccc2F)CC1`, the inhibition at 1.3 µM was 28.8%.
Still for that read-out and setting: the value for `CCOc1ccc(S(=O)(=O)N2CCN(c3ccccc3OC)CC2)cc1S(=O)(=O)N1CCN(c2ccccc2OC)CC1` was 25.2%; that for `CCOc1ccc(S(=O)(=O)N2CCN(c3ccc(C)cc3)CC2)cc1S(=O)(=O)N1CCN(c2ccc(C)cc2)CC1` was 28.5%; that for `CCOc1ccc(S(=O)(=O)N2CCN(C)CC2)cc1S(=O)(=O)N1CCN(C)CC1` was 29.5%.
On to `CCOc1ccc(S(=O)(=O)N2CCN(c3ccccc3C)CC2)cc1S(=O)(=O)N1CCN(c2ccccc2C)CC1`, for which the inhibition at 1.3 µM came to 41.6%.
The same measure, in the same setting: the value for `CCOc1ccc(S(=O)(=O)N2CCN(C(C)C)CC2)cc1S(=O)(=O)N1CCN(C(C)C)CC1` was 39%; that for `CCOc1ccc(S(=O)(=O)N2CCN(c3cccc(C)c3)CC2)cc1S(=O)(=O)N1CCN(c2cccc(C)c2)CC1` was 48.8%; that for `COc1ccc(S(=O)(=O)N2CCN(c3ccccc3)CC2)cc1S(=O)(=O)N1CCN(c2ccccc2)CC1` was 20.4%.
Same read-out and setting: the value for `CC(=O)Oc1ccccc1C(=O)O` [ASPIRIN] was 49.1%.
In the case of `COc1ccc(C(=O)NCc2cccnc2)cc1C(=O)NCc1cccnc1` [PICOTAMIDE], the inhibition at 1.3 µM was determined as 49.2%.

Test system in the next series: not listed separately
Kind of series: Cytotoxicity against mouse L929 cells assessed as cell survival at 10 uM incubated for 48 hrs by CCK-8 assay relative to control. The following applies: read-out: Activity. The format is cell-based. The gist of the method: (§3)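 L929 mouse fibroblasts seeded at 10,000 cells/well in RPMI-1640 and allowed to attach 24 h at 37 °C. Compounds then added at 10 and 100 µM for 48 h at 37 °C. Medium replaced with fresh medium, CCK-8 added, 30 min further incubation, absorbance read at 450 nm. Viability = Abs(test)/Abs(control) × 100%.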
(In general: Tetrazolium assays rely on reduction of a dye to a coloured formazan, in cell work by metabolically active cells.)
In the case of `CCOc1ccc(S(=O)(=O)N2CCN(c3ccccc3F)CC2)cc1S(=O)(=O)N1CCN(c2ccccc2F)CC1`, the viability at 48 h, 10 µM is 70.4%.
Same read-out and setting: the value for `COc1ccc(S(=O)(=O)N2CCN(c3ccccc3F)CC2)cc1S(=O)(=O)N1CCN(c2ccccc2F)CC1` was 77.8%; that for `CCOc1ccc(S(=O)(=O)N2CCN(c3ccc(C)cc3)CC2)cc1S(=O)(=O)N1CCN(c2ccc(C)cc2)CC1` was 51.8%.
`CCOc1ccc(S(=O)(=O)N2CCN(c3cccc(C)c3)CC2)cc1S(=O)(=O)N1CCN(c2cccc(C)c2)CC1`: the viability at 48 h, 10 µM was found to be 56.6%.

Test system in a further series: not listed separately
As to the kind of experiment: Cytotoxicity against mouse L929 cells assessed as cell survival at 100 uM incubated for 48 hrs by CCK-8 assay relative to control. As to conditions: read-out: Activity. The format is cell-based. The essentials: as §3
Regarding `CCOc1ccc(S(=O)(=O)N2CCN(c3ccccc3F)CC2)cc1S(=O)(=O)N1CCN(c2ccccc2F)CC1`, the viability at 48 h, 100 µM was found to be 3.7%.
For the compound `COc1ccc(S(=O)(=O)N2CCN(c3ccccc3F)CC2)cc1S(=O)(=O)N1CCN(c2ccccc2F)CC1`, the viability at 48 h, 100 µM came out at 66.7%.
As for `CCOc1ccc(S(=O)(=O)N2CCN(c3ccc(C)cc3)CC2)cc1S(=O)(=O)N1CCN(c2ccc(C)cc2)CC1`, the viability at 48 h, 100 µM came out at 7.4%.
In the case of `CCOc1ccc(S(=O)(=O)N2CCN(c3cccc(C)c3)CC2)cc1S(=O)(=O)N1CCN(c2cccc(C)c2)CC1`, the viability at 48 h, 100 µM was found to be 33.3%.
